Here are results for twelve molecules from ChEMBL document CHEMBL1135891, “Development of long-acting dopamine transporter ligands as potential cocaine-abuse therapeutic agents: chiral hydroxyl-containing derivatives of 1-[2-[bis(4-fluorophenyl)methoxy]ethyl]-4-(3-phenylpropyl)piperazine and 1-[2-(diphenylmethoxy)ethyl]-4-(3-phenylpropyl)piperazine” (J Med Chem, 2002).

Assay [1] deals with Sodium-dependent dopamine transporter (Rattus norvegicus, UniProt P23977). As to the kind of experiment: Binding affinity for dopamine transporter. Put shortly: (§1)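 [125I]RTI-55 competition binding. Drugs and blockers in 55.2 mM sodium phosphate buffer pH 7.4 with 1 mg/mL BSA. Radioligand in the same buffer with chymostatin, leupeptin, EDTA and EGTA. Triplicate incubation for 18–24 h at 4 °C to equilibrium. Filtered over GF/B filters presoaked in 2% polyethylenimine, washed with ice-cold Tris-HCl/NaCl pH 7.4. Ki derived.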

Assay [2] addresses Sodium-dependent serotonin transporter (Rattus norvegicus, UniProt P31652). Description: Binding affinity for serotonin transporter. Put shortly:
as §1

In assay [3] the target is Monoamine transporters; serotonin & dopamine (Rattus norvegicus) (UniProt P31652+P23977). Description: Selectivity ratio for serotonin transporter to dopamine transporter. Format: protein assay.
In the next assay the test system is Rattus norvegicus. Description: Dopamine (DA) reuptake inhibition properties of in vivo extracellular dopamine (ECDA) levels in rat nucleus accumbens microdialysis assay, at […]. It is filed as functional. Put shortly:
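Male Sprague–Dawley rats (300–450 g), conscious and freely moving, with jugular catheters and nucleus accumbens probes (2 mm exchange surface). Single iv doses (as salt) of drug or saline vehicle given after three baseline samples. Dialysate taken every 20 min for 2 h, DA by microbore HPLC-EC. Values are pg/5 µL, mean ± SEM, n = 4–5 rats/group. Repeated-measures ANOVA.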

Chain of Sodium-dependent serotonin transporter (P31652 whole entry): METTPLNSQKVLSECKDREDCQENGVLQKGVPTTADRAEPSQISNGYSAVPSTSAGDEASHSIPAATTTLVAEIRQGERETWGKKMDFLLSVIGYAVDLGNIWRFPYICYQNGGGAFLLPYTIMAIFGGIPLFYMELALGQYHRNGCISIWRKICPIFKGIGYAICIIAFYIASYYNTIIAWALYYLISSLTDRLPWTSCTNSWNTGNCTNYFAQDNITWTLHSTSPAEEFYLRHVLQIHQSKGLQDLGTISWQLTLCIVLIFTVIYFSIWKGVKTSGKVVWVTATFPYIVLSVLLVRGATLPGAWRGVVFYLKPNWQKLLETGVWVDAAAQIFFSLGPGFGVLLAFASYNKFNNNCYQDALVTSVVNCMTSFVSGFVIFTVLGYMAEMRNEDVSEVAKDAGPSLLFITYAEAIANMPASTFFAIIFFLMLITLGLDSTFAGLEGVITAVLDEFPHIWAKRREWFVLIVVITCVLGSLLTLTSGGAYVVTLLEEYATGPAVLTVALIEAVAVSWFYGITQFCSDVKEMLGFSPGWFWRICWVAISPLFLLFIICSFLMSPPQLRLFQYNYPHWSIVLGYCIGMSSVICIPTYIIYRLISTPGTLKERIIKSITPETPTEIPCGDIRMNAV
Chain of Sodium-dependent dopamine transporter (P23977 whole entry): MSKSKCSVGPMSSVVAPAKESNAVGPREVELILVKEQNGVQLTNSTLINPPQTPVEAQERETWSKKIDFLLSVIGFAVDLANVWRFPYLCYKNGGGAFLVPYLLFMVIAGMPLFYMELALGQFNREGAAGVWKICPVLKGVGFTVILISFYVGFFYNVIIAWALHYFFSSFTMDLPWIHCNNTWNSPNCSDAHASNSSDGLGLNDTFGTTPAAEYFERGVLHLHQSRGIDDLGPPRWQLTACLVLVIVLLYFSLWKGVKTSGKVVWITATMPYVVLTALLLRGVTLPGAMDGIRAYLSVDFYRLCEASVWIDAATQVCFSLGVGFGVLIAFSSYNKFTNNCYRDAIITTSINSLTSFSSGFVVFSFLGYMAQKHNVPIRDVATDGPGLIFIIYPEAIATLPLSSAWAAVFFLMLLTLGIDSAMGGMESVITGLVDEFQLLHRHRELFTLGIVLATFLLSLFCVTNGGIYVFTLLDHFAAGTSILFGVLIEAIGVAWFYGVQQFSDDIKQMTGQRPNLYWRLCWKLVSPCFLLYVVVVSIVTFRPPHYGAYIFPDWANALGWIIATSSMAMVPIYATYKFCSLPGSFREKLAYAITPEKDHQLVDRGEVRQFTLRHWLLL
Chain of Monoamine transporters; serotonin & dopamine (Rattus norvegicus) (P23977 whole entry, looked up): as the sequence (P23977 whole entry) above
Chain of Monoamine transporters; serotonin & dopamine (Rattus norvegicus) (P31652 whole entry, looked up): as the sequence (P31652 whole entry) above

For the molecule `OCC(c1ccccc1)N1CCN(CCOC(c2ccccc2)c2ccccc2)CC1` (racemic), the Ki – broadly, a dissociation constant, usually derived from enzyme kinetics or from competition with a known ligand – in assay [1] is 120 nM; in assay [2] it was 3800 nM. Also, in assay [3], the Ratio worked out at 32.

For `O[C@H](CN1CCN(CCOC(c2ccc(F)cc2)c2ccc(F)cc2)CC1)c1ccccc1`, the Ki in assay [1] stood at 11 nM; in assay [2], 77 nM. For the same molecule, in assay [3], the Ratio came out at 7.

Take `OC(Cc1ccccc1)CN1CCN(CCOC(c2ccc(F)cc2)c2ccc(F)cc2)CC1` (racemic): the values for the Ki in assay [1] and in assay [2] were 2.3 nM and 120 nM, respectively. For the same molecule, in assay [3], the Ratio was 52.

As for `O[C@H](CN1CCN(CCOC(c2ccccc2)c2ccccc2)CC1)c1ccccc1`, the results for the Ki in assay [1] and in assay [2] were 30 nM and 1400 nM, respectively. The Ratio in assay [3] was determined as 47.

In the case of `O[C@@H](Cc1ccccc1)CN1CCN(CCOC(c2ccc(F)cc2)c2ccc(F)cc2)CC1`, the results for the Ki in assay [1] and in assay [2] were 0.75 nM and 230 nM, respectively. In the assay with Rattus norvegicus, this molecule returned a DA level of 1.73 pg 5ul-1. In addition, the Ratio in assay [3] turned out to be 307.

With `O[C@@H](CN1CCN(CCOC(c2ccc(F)cc2)c2ccc(F)cc2)CC1)c1ccccc1`, the Ki in assay [1] came out at 26 nM; in assay [2], 13 nM. In addition, the Ratio in assay [3] came to 0.5.

Regarding `O[C@@H](Cc1ccccc1)CN1CCN(CCOC(c2ccccc2)c2ccccc2)CC1`, the Ki in assay [1] stood at 2.3 nM; in assay [2], 2160 nM. Further, the Ratio in assay [3] worked out at 939.

For `O[C@@H](CN1CCN(CCOC(c2ccccc2)c2ccccc2)CC1)c1ccccc1`, the Ki was found to be 170 nM in assay [1] and 330 nM in assay [2]. Also, the Ratio in assay [3] was 2.

As for `O[C@H](Cc1ccccc1)CN1CCN(CCOC(c2ccccc2)c2ccccc2)CC1`, the Ki in assay [1] turned out to be 25 nM; in assay [2], 1800 nM. The Ratio in assay [3] was found to be 72.

Consider `Fc1ccc(C(OCCN2CCN(CCc3ccccc3)CC2)c2ccc(F)cc2)cc1`, for which the Ki in assay [1] is 8 nM; in assay [2], 36 nM. In addition, the Ratio in assay [3] came out at 5.

For `OCC(c1ccccc1)N1CCN(CCOC(c2ccc(F)cc2)c2ccc(F)cc2)CC1` (racemic), the Ki was 48 nM in assay [1] and 2500 nM in assay [2]. Moreover, the Ratio in assay [3] is 52.

Regarding `O[C@H](Cc1ccccc1)CN1CCN(CCOC(c2ccc(F)cc2)c2ccc(F)cc2)CC1`, the Ki in assay [1] is 12 nM; in assay [2] it was 160 nM. In the assay with Rattus norvegicus, the DA level was 1.73 pg 5ul-1. Besides, in assay [3], the Ratio is 13.
